Reference: ChEMBL document CHEMBL1765003, “Discovery of (1S,2R,3R)-2,3-dimethyl-2-phenyl-1-sulfamidocyclopropanecarboxylates: novel and highly selective aggrecanase inhibitors” (J Med Chem, 2011)

Columns and labels:
[1] = target: Matrix metalloproteinase-14 (Homo sapiens, UniProt P50281); test: Inhibition of human recombinant MMP14 after 60 mins by fluorescence plate reader
How it was run: (§1)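 Recombinant human enzyme at 20 ng/mL with 10 μM MOCAc-Lys-Pro-Leu-Gly-Leu-A2pr(Dnp)-Ala-Arg-NH₂, in 100 mM Tris-HCl pH 7.5, 150 mM NaCl, 10 mM CaCl₂, 0.05% Brij-35. Enzyme pretreated with inhibitor for 15 min at 25 °C, then substrate added. Fluorescence (ex 325, em 405 nm) read at 60 min. IC50 taken from three points in the linear range; mean of ≥2 determinations.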

[2] = Volume of distribution at steady state in Sprague-Dawley rat at 1 mg/kg, iv; assay type: ADME, organism-based; set-up: dose 1 mg/kg, route intravenous; conditions: in vivo, read-out: Vdss
How it was run: (§2)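 Intravenous dose of 1 mg/kg. Blood sampled at 0.50, 1, 2, 4, 8 and 24 h. Plasma obtained by centrifugation at 10 000 rpm for 5 min and kept at −20 °C until analysis.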

Cytochrome P450 2C19 = Cytochrome P450 2C19 (Homo sapiens, UniProt P33261); test: Inhibition of CYP2C19 at up to 50 uM; assay type: ADME
Sequence of Cytochrome P450 2C19 (P33261 whole entry): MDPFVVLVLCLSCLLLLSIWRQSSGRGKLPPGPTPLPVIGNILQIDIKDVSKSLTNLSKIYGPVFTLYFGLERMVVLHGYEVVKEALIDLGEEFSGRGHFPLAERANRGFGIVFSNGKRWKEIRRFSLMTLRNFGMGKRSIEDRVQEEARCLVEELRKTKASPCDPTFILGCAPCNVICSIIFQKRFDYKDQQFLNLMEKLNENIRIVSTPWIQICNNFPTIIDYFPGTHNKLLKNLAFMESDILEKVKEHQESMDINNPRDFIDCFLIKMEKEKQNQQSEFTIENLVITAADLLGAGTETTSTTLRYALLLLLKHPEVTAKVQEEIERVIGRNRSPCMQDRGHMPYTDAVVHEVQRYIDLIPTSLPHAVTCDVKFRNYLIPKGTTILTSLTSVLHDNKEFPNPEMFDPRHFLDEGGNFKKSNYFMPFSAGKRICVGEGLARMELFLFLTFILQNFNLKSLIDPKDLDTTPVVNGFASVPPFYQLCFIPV

[3] = Half life in Sprague-Dawley rat at 10 mg/kg, po; assay type: ADME, organism-based; set-up: dose 10 mg/kg, route oral; conditions: in vivo
[4] = AUC in Sprague-Dawley rat at 10 mg/kg, po; assay type: ADME, organism-based; set-up: dose 10 mg/kg, route oral; conditions: plasma
Cytochrome P450 2C9 = Cytochrome P450 2C9 (Homo sapiens, UniProt P11712); test: Inhibition of CYP2C9 at up to 50 uM; assay type: ADME
Sequence of Cytochrome P450 2C9 (P11712 whole entry, the tested form may be a part): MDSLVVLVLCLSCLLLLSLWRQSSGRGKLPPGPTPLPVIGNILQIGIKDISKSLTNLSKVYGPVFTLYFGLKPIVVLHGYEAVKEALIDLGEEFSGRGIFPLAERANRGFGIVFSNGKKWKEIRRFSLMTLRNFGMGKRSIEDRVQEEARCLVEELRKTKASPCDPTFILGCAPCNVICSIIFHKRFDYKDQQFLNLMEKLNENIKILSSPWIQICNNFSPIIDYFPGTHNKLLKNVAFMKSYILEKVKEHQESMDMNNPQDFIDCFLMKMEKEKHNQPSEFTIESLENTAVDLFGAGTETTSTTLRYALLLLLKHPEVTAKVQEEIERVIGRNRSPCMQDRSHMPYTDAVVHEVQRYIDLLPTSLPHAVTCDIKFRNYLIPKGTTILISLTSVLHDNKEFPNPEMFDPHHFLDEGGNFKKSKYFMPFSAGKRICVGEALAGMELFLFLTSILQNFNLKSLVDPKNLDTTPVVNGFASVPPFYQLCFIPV

[5] = target: Disintegrin and metalloproteinase domain-containing protein 17 (Homo sapiens, UniProt P78536); test: Inhibition of human recombinant TACE after 60 mins by fluorescence plate reader
Sequence of Disintegrin and metalloproteinase domain-containing protein 17 (P78536 whole entry, the tested form may be a part): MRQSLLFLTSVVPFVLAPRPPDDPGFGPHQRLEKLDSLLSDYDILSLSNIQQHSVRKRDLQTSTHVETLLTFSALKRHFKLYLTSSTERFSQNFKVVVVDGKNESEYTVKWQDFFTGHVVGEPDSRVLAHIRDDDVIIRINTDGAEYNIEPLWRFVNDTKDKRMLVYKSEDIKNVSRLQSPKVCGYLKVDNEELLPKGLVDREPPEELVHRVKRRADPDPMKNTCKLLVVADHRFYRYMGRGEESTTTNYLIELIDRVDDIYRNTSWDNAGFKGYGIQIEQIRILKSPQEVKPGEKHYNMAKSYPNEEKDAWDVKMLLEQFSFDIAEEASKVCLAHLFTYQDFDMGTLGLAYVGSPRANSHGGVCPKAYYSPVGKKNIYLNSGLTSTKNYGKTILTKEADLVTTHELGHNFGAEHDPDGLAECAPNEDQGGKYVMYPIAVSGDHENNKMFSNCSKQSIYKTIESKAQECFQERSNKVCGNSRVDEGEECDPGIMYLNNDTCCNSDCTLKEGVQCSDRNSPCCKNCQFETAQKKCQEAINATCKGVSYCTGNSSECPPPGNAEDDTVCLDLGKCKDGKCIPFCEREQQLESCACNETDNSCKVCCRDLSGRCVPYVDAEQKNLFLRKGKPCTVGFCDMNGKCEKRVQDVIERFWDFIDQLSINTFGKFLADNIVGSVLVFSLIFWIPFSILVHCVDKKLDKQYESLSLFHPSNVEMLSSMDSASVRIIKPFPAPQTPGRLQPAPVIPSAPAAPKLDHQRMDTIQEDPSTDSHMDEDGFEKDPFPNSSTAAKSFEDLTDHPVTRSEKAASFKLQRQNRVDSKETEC
How it was run: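 rh-TACE at 80 ng/mL with 10 μM MCA-Pro-Leu-Ala-Gln-Ala-Val-Dpa-Arg-Ser-Ser-Ser-Arg-NH₂, in 100 mM Tris-HCl pH 7.5, 150 mM NaCl, 10 mM CaCl₂, 0.05% Brij-35. Inhibitor preincubated for 15 min at 25 °C. Fluorescence (ex 325/em 405 nm) read at 60 min. IC50 from three linear-range points; mean of ≥2.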

Cytochrome P450 2A6 = target: T1, Cytochrome P450 2A6 (Homo sapiens, UniProt P11509); test: Inhibition of CYP2A6 at up to 50 uM; assay type: ADME
T1 sequence (P11509 whole entry): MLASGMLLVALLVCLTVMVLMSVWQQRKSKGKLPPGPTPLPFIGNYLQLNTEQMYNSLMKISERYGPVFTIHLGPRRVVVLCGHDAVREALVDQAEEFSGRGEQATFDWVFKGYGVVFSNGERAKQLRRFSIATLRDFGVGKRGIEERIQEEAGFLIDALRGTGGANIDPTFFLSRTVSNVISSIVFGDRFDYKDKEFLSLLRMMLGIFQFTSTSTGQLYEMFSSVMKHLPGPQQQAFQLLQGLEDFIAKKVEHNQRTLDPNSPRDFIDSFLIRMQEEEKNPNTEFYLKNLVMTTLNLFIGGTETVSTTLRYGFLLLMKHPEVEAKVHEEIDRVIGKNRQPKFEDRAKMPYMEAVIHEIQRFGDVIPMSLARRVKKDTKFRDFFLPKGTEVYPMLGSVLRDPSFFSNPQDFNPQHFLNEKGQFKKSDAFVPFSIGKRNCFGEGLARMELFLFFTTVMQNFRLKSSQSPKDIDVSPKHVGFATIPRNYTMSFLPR

Cytochrome P450 2D6 = Cytochrome P450 2D6 (Homo sapiens, UniProt P10635); test: Inhibition of CYP2D6 at up to 50 uM; assay type: ADME
Sequence of Cytochrome P450 2D6 (P10635 whole entry): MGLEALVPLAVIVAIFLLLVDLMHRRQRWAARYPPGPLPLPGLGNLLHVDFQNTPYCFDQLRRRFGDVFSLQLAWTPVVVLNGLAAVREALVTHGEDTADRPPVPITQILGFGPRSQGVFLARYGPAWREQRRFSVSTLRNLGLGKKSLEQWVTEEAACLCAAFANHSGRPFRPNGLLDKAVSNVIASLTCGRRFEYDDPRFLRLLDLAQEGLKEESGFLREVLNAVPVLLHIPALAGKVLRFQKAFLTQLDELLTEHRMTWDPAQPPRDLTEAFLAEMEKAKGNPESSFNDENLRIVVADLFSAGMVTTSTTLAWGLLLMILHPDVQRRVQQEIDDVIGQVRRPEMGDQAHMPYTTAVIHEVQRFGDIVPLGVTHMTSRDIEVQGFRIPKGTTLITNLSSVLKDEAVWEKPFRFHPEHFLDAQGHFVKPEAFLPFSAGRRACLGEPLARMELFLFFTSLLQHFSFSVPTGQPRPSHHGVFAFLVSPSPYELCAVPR

[6] = target: T2, A disintegrin and metalloproteinase with thrombospondin motifs 5 (Homo sapiens, UniProt Q9UNA0); test: Inhibition of human recombinant aggrecanase 2 after 150 mins by fluorescence plate reader
T2 sequence (Q9UNA0 whole entry): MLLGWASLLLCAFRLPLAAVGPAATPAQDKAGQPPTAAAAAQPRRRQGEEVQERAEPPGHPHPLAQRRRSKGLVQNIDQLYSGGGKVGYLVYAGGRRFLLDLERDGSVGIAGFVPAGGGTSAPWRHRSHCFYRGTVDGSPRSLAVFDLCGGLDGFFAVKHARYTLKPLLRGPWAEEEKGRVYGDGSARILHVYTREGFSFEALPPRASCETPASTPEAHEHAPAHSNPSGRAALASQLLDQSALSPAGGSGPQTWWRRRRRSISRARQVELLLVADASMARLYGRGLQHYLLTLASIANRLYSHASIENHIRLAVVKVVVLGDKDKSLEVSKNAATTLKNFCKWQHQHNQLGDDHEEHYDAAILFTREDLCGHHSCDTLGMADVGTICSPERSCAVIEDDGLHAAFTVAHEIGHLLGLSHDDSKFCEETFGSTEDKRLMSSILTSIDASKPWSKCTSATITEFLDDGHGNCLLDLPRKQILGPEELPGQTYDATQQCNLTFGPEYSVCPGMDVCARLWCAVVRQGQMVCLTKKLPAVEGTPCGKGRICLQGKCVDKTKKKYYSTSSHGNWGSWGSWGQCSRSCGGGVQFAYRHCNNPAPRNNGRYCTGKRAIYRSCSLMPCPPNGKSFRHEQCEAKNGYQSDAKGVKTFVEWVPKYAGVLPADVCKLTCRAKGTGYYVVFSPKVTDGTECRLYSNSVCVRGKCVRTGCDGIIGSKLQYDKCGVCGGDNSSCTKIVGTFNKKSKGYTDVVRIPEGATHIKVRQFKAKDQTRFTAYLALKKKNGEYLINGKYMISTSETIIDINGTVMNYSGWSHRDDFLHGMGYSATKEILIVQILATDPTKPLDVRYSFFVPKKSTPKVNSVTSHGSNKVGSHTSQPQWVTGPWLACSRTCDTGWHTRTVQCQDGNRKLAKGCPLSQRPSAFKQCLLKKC

[7] = Clearance in Sprague-Dawley rat at 1 mg/kg, iv; assay type: ADME, organism-based; set-up: dose 1 mg/kg, route intravenous; conditions: in vivo; how it was run: as §2
Interstitial collagenase = target: T3, Interstitial collagenase (Homo sapiens, UniProt P03956); test: Inhibition of human recombinant MMP1 after 60 mins by fluorescence plate reader; how it was run: as §1
T3 sequence (P03956 whole entry): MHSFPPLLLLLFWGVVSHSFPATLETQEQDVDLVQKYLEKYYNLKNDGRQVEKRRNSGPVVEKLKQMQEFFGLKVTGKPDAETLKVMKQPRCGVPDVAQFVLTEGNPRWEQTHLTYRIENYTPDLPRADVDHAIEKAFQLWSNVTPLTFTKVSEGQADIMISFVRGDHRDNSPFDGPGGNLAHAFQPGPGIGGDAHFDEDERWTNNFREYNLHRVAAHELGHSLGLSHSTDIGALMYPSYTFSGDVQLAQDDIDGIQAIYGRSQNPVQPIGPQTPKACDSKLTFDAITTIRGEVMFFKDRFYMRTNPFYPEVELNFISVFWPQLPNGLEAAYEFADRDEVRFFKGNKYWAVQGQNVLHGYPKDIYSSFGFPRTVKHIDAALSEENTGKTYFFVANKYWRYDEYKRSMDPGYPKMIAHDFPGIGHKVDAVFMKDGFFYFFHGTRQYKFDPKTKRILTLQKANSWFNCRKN

Cytochrome P450 1A2 = target: T4, Cytochrome P450 1A2 (Homo sapiens, UniProt P05177); test: Inhibition of CYP1A2 at up to 50 uM; assay type: ADME
T4 sequence (P05177 whole entry): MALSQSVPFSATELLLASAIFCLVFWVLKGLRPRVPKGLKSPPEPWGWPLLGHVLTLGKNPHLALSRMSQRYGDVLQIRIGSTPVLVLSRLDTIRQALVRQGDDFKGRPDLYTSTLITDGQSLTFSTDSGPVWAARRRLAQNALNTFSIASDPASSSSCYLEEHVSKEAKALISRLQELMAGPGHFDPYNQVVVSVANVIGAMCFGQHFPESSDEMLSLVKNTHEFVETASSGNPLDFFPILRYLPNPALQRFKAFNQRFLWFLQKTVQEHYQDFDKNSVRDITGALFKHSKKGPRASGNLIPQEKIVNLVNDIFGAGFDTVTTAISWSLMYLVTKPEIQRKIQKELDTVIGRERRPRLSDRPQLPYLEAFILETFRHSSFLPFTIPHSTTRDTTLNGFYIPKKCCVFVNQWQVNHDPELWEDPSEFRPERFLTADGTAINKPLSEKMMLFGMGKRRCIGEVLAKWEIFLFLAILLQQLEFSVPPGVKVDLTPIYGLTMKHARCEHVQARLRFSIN

Cytochrome P450 3A4 = Cytochrome P450 3A4 (Homo sapiens, UniProt P08684); test: Inhibition of CYP3A4 at up to 50 uM; assay type: ADME
Sequence of Cytochrome P450 3A4 (P08684 whole entry): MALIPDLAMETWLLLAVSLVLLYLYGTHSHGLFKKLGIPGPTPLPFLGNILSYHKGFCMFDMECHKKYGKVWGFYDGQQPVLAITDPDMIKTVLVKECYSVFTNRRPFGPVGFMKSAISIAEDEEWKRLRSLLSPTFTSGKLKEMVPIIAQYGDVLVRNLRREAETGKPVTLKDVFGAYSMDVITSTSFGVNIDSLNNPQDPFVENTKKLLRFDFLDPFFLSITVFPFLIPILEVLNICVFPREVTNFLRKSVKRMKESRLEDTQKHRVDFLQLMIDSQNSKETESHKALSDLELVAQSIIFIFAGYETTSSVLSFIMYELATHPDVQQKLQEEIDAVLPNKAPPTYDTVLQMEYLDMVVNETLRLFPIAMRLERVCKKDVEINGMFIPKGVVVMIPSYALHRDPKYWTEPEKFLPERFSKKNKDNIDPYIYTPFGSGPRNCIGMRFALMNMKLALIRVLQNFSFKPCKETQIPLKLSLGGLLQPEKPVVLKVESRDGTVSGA

[8] = Oral bioavailability in Sprague-Dawley rat at 10 mg/kg; assay type: ADME, organism-based; conditions: Sprague-Dawley, in vivo
[9] = Cmax in Sprague-Dawley rat at 10 mg/kg, po; assay type: ADME, organism-based; set-up: dose 10 mg/kg, route oral; conditions: in vivo
[10] = target: T5, A disintegrin and metalloproteinase with thrombospondin motifs 4 (Homo sapiens, UniProt O75173); test: Inhibition of human recombinant aggrecanase 1 after 150 mins by fluorescence plate reader
T5 sequence (O75173 whole entry): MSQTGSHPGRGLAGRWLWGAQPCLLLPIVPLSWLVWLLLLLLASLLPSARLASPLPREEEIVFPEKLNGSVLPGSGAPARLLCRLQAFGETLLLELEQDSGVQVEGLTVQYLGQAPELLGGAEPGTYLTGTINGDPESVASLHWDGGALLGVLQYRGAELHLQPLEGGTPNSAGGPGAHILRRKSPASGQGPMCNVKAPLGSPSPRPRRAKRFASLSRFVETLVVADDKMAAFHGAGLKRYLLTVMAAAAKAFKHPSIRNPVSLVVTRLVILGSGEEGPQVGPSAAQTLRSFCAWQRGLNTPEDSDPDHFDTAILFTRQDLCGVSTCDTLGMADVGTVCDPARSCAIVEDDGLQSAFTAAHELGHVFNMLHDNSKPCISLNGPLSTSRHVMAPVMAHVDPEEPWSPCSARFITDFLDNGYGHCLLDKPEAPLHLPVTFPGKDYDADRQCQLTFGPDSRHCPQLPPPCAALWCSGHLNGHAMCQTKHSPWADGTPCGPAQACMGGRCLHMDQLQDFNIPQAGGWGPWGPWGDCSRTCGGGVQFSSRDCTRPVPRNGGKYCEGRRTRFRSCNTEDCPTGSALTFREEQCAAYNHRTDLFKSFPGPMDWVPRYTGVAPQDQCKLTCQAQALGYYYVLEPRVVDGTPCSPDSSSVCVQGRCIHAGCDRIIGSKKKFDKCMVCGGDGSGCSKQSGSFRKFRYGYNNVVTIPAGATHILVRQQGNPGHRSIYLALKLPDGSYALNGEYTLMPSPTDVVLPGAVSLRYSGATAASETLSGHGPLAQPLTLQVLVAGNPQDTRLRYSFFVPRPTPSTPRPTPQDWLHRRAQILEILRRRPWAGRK

Homo sapiens = species: Homo sapiens; test: Selectivity ratio of IC50 for human recombinant MMP14 to IC50 for human recombinant aggrecanase 2

IC50 [1] [nM]	Vd [2] [L/kg]	inhibition (INH) (Cytochrome P450 2C19)	half-life [3] [h]	AUC [4] [µM·h]	inhibition (INH) (Cytochrome P450 2C9)	IC50 [5] [nM]	inhibition (INH) (Cytochrome P450 2A6)	inhibition (INH) (Cytochrome P450 2D6)	IC50 [6] [nM]	clearance [7] [mL/min/kg]	IC50 (Interstitial collagenase) [nM]	inhibition (INH) (Cytochrome P450 1A2)	inhibition (INH) (Cytochrome P450 3A4)	bioavailability [8] [%]	Cmax [9] [µM]	IC50 [10] [nM]	Ratio IC50 (Homo sapiens)	SMILES
> 10000	2.6	Not Active	4.5	88.4	Not Active	> 10000	Not Active	Not Active	29	4.83	> 10000	Not Active	Not Active	119	15.9	–	–	C[C@@H]1CN(S(=O)(=O)N[C@@]2(C(=O)O)[C@H](C)[C@]2(C)c2ccccc2)CCN1c1ccc(C#N)s1
–	–	–	–	–	–	–	–	–	1100	–	–	–	–	–	–	210	–	CC(C)(NC(=O)[C@H](CCC(=O)O)NC(=O)c1ccc(-c2ccccc2)cc1)c1ccccc1
2500	–	–	–	–	–	> 10000	–	–	47	–	> 10000	–	–	–	–	–	10	C[C@@H]1[C@H](c2ccccc2)[C@]1(NS(=O)(=O)N1CCN(c2ccc(Cl)cc2)[C@@H](C)C1)C(=O)O
5400	–	–	–	–	–	> 10000	–	–	27	–	> 10000	–	–	–	–	–	200	C[C@@H]1CN(S(=O)(=O)N[C@@]2(C(=O)O)[C@H](C)[C@@H]2c2ccccc2)CCN1c1cc(C(F)F)on1
